Paper PMC7909006 (Clinical cancer research : an official journal of the …, 2020)

Columns and labels:
[1] = Phase I safety and tolerability: adverse events; assay type: in vivo
[2] = test system: PBMC; test: Flow cytometric analysis of PBMC and lymphocyte subset analysis; assay type: in vivo, human
[3] = adults; cited from earlier work
[4] = test system: circulating monocytes and regulatory T cells and TAMs; details: cited from earlier work
[5] = test system: serum cytokines (IL-10, IL-12p70, IL-6, MCP-1, M-CSF); test: Pharmacodynamics: serum cytokine analysis, fold change from Day 1; assay type: in vivo, human
[6] = Plasma pharmacokinetics, noncompartmental analysis; assay type: in vivo, human
Method in brief: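 Oral dosing once daily, BSA-based at 400, 600 or 800 mg/m2, rolling-six escalation. Peripheral blood sampled on C1 day 1 before dosing and at 0.5–24 h after, on day 15 before dosing and at 1–6 h after, and before dosing on day 16. Plasma assayed by validated LC-MS/MS (LLOQ 10 nmol/L). Cmax, Tmax, AUC and CL/F derived by noncompartmental analysis.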

[7] = Population PK modeling; design: species or system human; details: for RP2D based on body weight (population PK): exposure matched to adults receiving 800 mg daily
Method in brief: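 Nonlinear mixed-effects model: two compartments, sequential zero- and first-order absorption with lag time, linear elimination, and body weight as an allometric covariate on disposition parameters. Final-model estimates were used to simulate doses for ages 6–18 years that match steady-state exposure in adult TGCT patients given 800 mg daily.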

[8] = adult patients; cited from earlier work
[9] = test system: recurrent or refractory acute leukemias or solid tumors including NF1 PN; test: Tumor response; assay type: in vivo, human
Method in brief: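 Tumors assessed at baseline (within 14 days before start), then after every even 28-day cycle with the same imaging modality. Criteria were RECIST v1.1 for solid tumors, WHO for brain tumors, and volumetric MRI for NF1 plexiform neurofibromas (baseline, every 4th cycle in year 1, then every 6 cycles). Leukemia was followed by blood and marrow each cycle. Treatment lasted up to two years.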

[10] = patient 2, Osteosarcoma, dose level 1
[11] = patient 3, Ewing Sarcoma, dose level 1
[12] = patient 4, NF1 plexiform neurofibroma, dose level 1
[13] = patient 5, NF1 plexiform neurofibroma, dose level 2
[14] = patient 6, NF1 plexiform neurofibroma, dose level 2
[15] = patient 7, Central Nervous System PNET, dose level 2
[16] = patient 8, Primary brain tumor, dose level 2
[17] = patient 9, NF1 malignant peripheral nerve sheath tumor, dose level 3
[18] = patient 10, Osteosarcoma, dose level 3
[19] = patient 11, Osteosarcoma, dose level 3

**Q.** Which “Recommended phase II dose (RP2D), BSA based” value ([1]; human, in vivo, 28 days) does the source give for `FC(F)(F)c1ccc(CNc2ccc(Cc3c[nH]c4ncc(Cl)cc34)cn2)cn1` [Pexidartinib] here?
**A.** 800 mg/m^2/day

**Q.** And the “Dose-limiting toxicities (DLT)” value ([1]; in vivo)?
**A.** No DLTs

**Q.** What about the Tolerability ([1]; in vivo, po) of the same compound?
**A.** well tolerated

**Q.** And the “Maximum tolerated dose (MTD)” value ([1]; up to 800 mg/m^2/dose)?
**A.** not reached

**Q.** What about the “Change in CD14dimCD16+ nonclassical, pro-inflammatory monocytes” value ([2]; C1) of the same compound?
**A.** No significant changes

**Q.** And the “CD11b+ cells in PBMC, median fold change (95% CI)” value ([2]; C1 days 6–8, flow cytometry)?
**A.** 0.47 (0.21, 1.31)

**Q.** And the “Change in peripheral blood lymphocyte subset analysis” value ([2]; during C1)?
**A.** no notable changes

**Q.** And the Median terminal half-life [3]?
**A.** 16.8 h

**Q.** What about the “Effect on immune cells in a preclinical model” value [4] of the same compound?
**A.** decreases in circulating monocytes and regulatory T cells and TAMs

**Q.** And the “IL-6 serum, Med. Fold Change (95% CI) from Day 1” value ([5]; 14–15 Days from C1, N=12)?
**A.** 0.91 (0.78, 1.34)

**Q.** What about the “IL-10 serum, Med. Fold Change (95% CI) from Day 1” value ([5]; 14–15 Days from C1, N=12) of the same compound?
**A.** 1.25 (1.11, 1.44)

**Q.** And the “IL-12p70 serum, Med. Fold Change (95% CI) from Day 1” value ([5]; 14–15 Days from C1, N=12)?
**A.** 0.92 (0.80, 1.25)

**Q.** What about the “M-CSF serum, Med. Fold Change (95% CI) from Day 1” value ([5]; 14–15 Days from C1, N=12) of the same compound?
**A.** 3.70 (2.31, 5.24)

**Q.** What about the “MCP-1 serum, Med. Fold Change (95% CI) from Day 1” value ([5]; 14–15 Days from C1, N=12) of the same compound?
**A.** 1.28 (1.01, 1.56)

**Q.** And the “IL-6 serum, Med. Fold Change (95% CI) from Day 1” value ([5]; 27–29 Days from C1, N=8)?
**A.** 0.98 (0.64, 2.39)

**Q.** And the “IL-10 serum, Med. Fold Change (95% CI) from Day 1” value ([5]; 27–29 Days from C1, N=8)?
**A.** 1.22 (0.81, 1.30)

**Q.** What about the “IL-12p70 serum, Med. Fold Change (95% CI) from Day 1” value ([5]; 27–29 Days from C1, N=8) of the same compound?
**A.** 0.86 (0.66, 1.05)

**Q.** And the “M-CSF serum, Med. Fold Change (95% CI) from Day 1” value ([5]; 27–29 Days from C1, N=8)?
**A.** 4.52 (2.40, 13.3)

**Q.** And the “MCP-1 serum, Med. Fold Change (95% CI) from Day 1” value ([5]; 27–29 Days from C1, N=8)?
**A.** 1.27 (1.11, 1.54)

**Q.** And the “Target inhibition (CSF1 levels elevated, AMC levels decreased)” value ([5]; 400, 600, 800 mg/m^2 DLs)?
**A.** seen at all DLs

**Q.** And the “AUC0–24 dependence on dose” value ([6]; DL1 to DL3)?
**A.** rose with increasing dose

**Q.** What about the “Cmax dependence on dose” value ([6]; DL1 to DL3) of the same compound?
**A.** rose with increasing dose

**Q.** What about the “Accumulation ratio, median” value ([6]; day 15 vs day 1, DL3 (n=3)) of the same compound?
**A.** 1.22

**Q.** What about the “Clearance from concentration x time curves” value ([6]; first day of dosing) of the same compound?
**A.** slow clearance

**Q.** What about the PK dose linearity ([6]; over three DLs) of the same compound?
**A.** linear

**Q.** What about the “RP2D based on body weight (population PK)” value (from here on “RP2D based on body weight”) ([7]; body weight < 30 kg) of the same compound?
**A.** 400 mg daily

**Q.** And the “RP2D based on body weight” value ([7]; body weight ≥ 30 & < 40 kg)?
**A.** 600 mg daily

**Q.** And the “RP2D based on body weight” value ([7]; body weight ≥ 40 kg)?
**A.** 800 mg daily

**Q.** What about the AUC ([7]; human, plasma, oral, 800 mg, Steady-state AUC, 5th to 95th percentile, adult TGCT patients receiving 800 mg daily) of the same compound?
**A.** 96 to 255 µg·h/mL

**Q.** And the “Liver toxicity in adult trials” value [8]?
**A.** idiosyncratic, serious (grade 4–5) liver toxicity was observed in a small subset of patients

**Q.** What about the “Sustained partial response, RECIST decrease in longest diameter of target lesion” value ([9]; 1 patient with peritoneal mesothelioma, 400 mg/m^2/day DL) of the same compound?
**A.** 67%

**Q.** What about the “Stable disease, number of patients” value ([9]; 16 patients enrolled) of the same compound?
**A.** three

**Q.** What about the “Median number of treatment cycles received” value ([9]; 16 patients, 1 C = 28 days) of the same compound?
**A.** 1 C

**Q.** And the “Duration of stable disease prior to disease progression” value ([9]; one patient with metastatic, rapidly progressive osteosarcoma, 1 C = 28 days)?
**A.** 4 C

**Q.** And the “Reason Off Treatment” value ([9]; patient 1, Peritoneal mesothelioma, dose level 1)?
**A.** Remains on Study

**Q.** What about the “Reason Off Treatment” value [9, 10] of the same compound?
**A.** Progressive Disease

**Q.** What about the “Time-point Off Treatment” value [9, 10] of the same compound?
**A.** Cycle 1 Day 23

**Q.** And the “Reason Off Treatment” value [9, 11]?
**A.** Progressive Disease

**Q.** What about the “Time-point Off Treatment” value [9, 11] of the same compound?
**A.** Cycle 1 Day 28

**Q.** And the “Reason Off Treatment” value [9, 12]?
**A.** Best Interest of Patient

**Q.** What about the “Time-point Off Treatment” value [9, 12] of the same compound?
**A.** After Cycle 4

**Q.** What about the “Reason Off Treatment” value [9, 13] of the same compound?
**A.** Withdrawal of Consent

**Q.** And the “Time-point Off Treatment” value [9, 13]?
**A.** After Cycle 1 (took 23 doses)

**Q.** And the “Reason Off Treatment” value [9, 14]?
**A.** Best Interest of Patient

**Q.** What about the “Time-point Off Treatment” value [9, 14] of the same compound?
**A.** After Cycle 6

**Q.** What about the “Reason Off Treatment” value [9, 15] of the same compound?
**A.** Progressive Disease

**Q.** And the “Time-point Off Treatment” value [9, 15]?
**A.** After Cycle 1

**Q.** And the “Reason Off Treatment” value [9, 16]?
**A.** Progressive Disease

**Q.** And the “Time-point Off Treatment” value [9, 16]?
**A.** After Cycle 1

**Q.** What about the “Reason Off Treatment” value [9, 17] of the same compound?
**A.** Progressive Disease

**Q.** What about the “Time-point Off Treatment” value [9, 17] of the same compound?
**A.** Cycle 2 Day 28

**Q.** What about the “Reason Off Treatment” value [9, 18] of the same compound?
**A.** Progressive Disease

**Q.** And the “Time-point Off Treatment” value [9, 18]?
**A.** Cycle 4 Day 6

**Q.** What about the “Reason Off Treatment” value [9, 19] of the same compound?
**A.** Progressive Disease

**Q.** What about the “Time-point Off Treatment” value [9, 19] of the same compound?
**A.** Cycle 3 Day 1

**Q.** And the “Reason Off Treatment” value ([9]; patient 12, Embryonal rhabdomyosarcoma, dose level 3)?
**A.** Progressive Disease
